In ChEMBL document CHEMBL1122744, “2-Chloroethyl (methylsulfonyl)methanesulfonate and related (methylsulfonyl)methanesulfonates. Antineoplastic activity in vivo” (J Med Chem, 1984):

Experiments:
Mus musculus [1] = assay: Median survival time of the untreated control groups, in which there are no 30-day survivors at dose 50 mg/kg in exp1; format: functional
Mus musculus [2] = assay: Change in weight by day 5, obtained by subtracting treated groups of animals minus control groups of animals at dose 25 mg/kg in exp1.; format: functional
Procedure, shortened: (§1)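 Mice were inoculated ip with 10^6 P388 leukemia cells on day 0, when treated and control mice weighed 19–22 g. Treatment was given ip once daily on days 1–5, within about 5 min of preparing the solution or suspension. Groups of six (occasionally five) were treated, with 30 untreated inoculated mice as controls. The day-5 weight change is the mean treated change minus the mean control change.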

Mus musculus [3] = assay: Median survival time of the treated control groups, in which there are no 30-day survivors at dose 50 mg/kg in exp1; format: functional
Mus musculus [4] = assay: Mortality by day 5 expressed as number of mice died to the total treated at dose 100 mg/kg in exp1; 6/6; format: ADME, organism-based; design: dose 100 mg/kg; conditions: in vivo
Mus musculus [5] = assay: Change in weight by day 5, obtained by subtracting treated groups of animals minus control groups of animals at dose 100 mg/kg in exp1.; format: functional; procedure, shortened: as §1
Mus musculus [6] = assay: Median survival time of the untreated control groups, in which there are no 30-day survivors at dose 25 mg/kg in exp1; format: functional
Mus musculus [7] = assay: Median survival time of the treated control groups, in which there are no 30-day survivors at dose 25 mg/kg in exp1; format: functional
[8] = Ratio of median survival times for non-survivors at dose 100 mg/kg in exp1; format: functional; design: unit: %
Procedure, shortened: (§2)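 Mice were inoculated ip with 10^6 P388 leukemia cells on day 0. Groups of six (occasionally five) were dosed ip qd on days 1–5 with fresh suspensions; 30 mice served as untreated controls. Deaths were recorded daily up to day 60. T/C% compares the median survival of treated non-survivors (<60 days) with the control median. Medians used grouped data when there were no 30-day survivors, otherwise ungrouped data. t = toxic.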

Mus musculus [9] = assay: Mortality by day 5 expressed as number of mice died to the total treated at dose 25 mg/kg in exp1; 0/6; format: ADME, organism-based; design: dose 25 mg/kg; conditions: in vivo
Mus musculus [10] = assay: Mortality by day 5 expressed as number of mice died to the total treated at dose 50 mg/kg in exp1; 0/6; format: ADME, organism-based; design: dose 50 mg/kg; conditions: in vivo
Mus musculus [11] = assay: Median survival time of the treated control groups, in which there are no 30-day survivors at dose 100 mg/kg in exp1; format: functional
[12] = Ratio of median survival times for non-survivors at dose 50 mg/kg in exp1; format: functional; design: unit: %; procedure, shortened: as §2
Mus musculus [13] = assay: Median survival time of the untreated control groups, in which there are no 30-day survivors at dose 100 mg/kg in exp1; format: functional
Mus musculus [14] = assay: Mortality by day 5 expressed as number of mice died to the total treated at dose 100 mg/kg in exp1; 2/6; format: ADME, organism-based; design: dose 100 mg/kg; conditions: in vivo
[15] = Ratio of median survival times for non-survivors at dose 6 mg/kg in exp2; format: functional
Mus musculus [16] = assay: Mortality by day 5 expressed as number of mice died to the total treated at dose 25 mg/kg in exp2; 4/6; format: ADME, organism-based; design: dose 25 mg/kg; conditions: in vivo
Mus musculus [17] = assay: Median survival time of the untreated control groups, in which there are no 30-day survivors at dose 6 mg/kg in exp2; format: functional
[18] = Ratio of median survival times for non-survivors at dose 6 mg/kg in exp1; format: functional
[19] = Ratio of median survival times for non-survivors at dose 12 mg/kg in exp2; format: functional; procedure, shortened: as §2
Mus musculus [20] = assay: Mortality by day 5 expressed as number of mice died to the total treated at dose 6 mg/kg in exp2; 0/6; format: ADME, organism-based; design: dose 6 mg/kg; conditions: in vivo
Mus musculus [21] = assay: Change in weight by day 5, obtained by subtracting treated groups of animals minus control groups of animals at dose 6 mg/kg in exp2; format: functional
Procedure, shortened: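 Mice were inoculated ip with 10^6 P388 leukemia cells on day 0 and weighed 19–22 g that day. Compound was given ip once daily on days 1–5, within about 5 min of preparing the solution or suspension, to groups of six (occasionally five). Thirty inoculated untreated mice served as controls. The value is the average weight change of treated mice minus that of controls on day 5.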

[22] = Ratio of median survival times for non-survivors at dose 25 mg/kg in exp1; t= toxic; format: ADME, organism-based; design: dose 25 mg/kg; conditions: in vivo
[23] = Ratio of median survival times for non-survivors at dose 12 mg/kg in exp1; format: functional; procedure, shortened: as §2
Mus musculus [24] = assay: Mortality by day 5 expressed as number of mice died to the total treated at dose 12 mg/kg in exp2; 1/6; format: ADME, organism-based; design: dose 12 mg/kg; conditions: in vivo
Mus musculus [25] = assay: Median survival time of the treated control groups, in which there are no 30-day survivors at dose 6 mg/kg in exp2; format: functional
Mus musculus [26] = assay: Median survival time of the treated control groups, in which there are no 30-day survivors at dose 12 mg/kg in exp1; format: functional
Mus musculus [27] = assay: Median survival time of the treated control groups, in which there are no 30-day survivors at dose 12 mg/kg in exp2; format: functional
Mus musculus [28] = assay: Median survival time of the untreated control groups, in which there are no 30-day survivors at dose 25 mg/kg in exp2; format: functional
Mus musculus [29] = assay: Change in weight by day 5, obtained by subtracting treated groups of animals minus control groups of animals at dose 12 mg/kg in exp1; format: functional; procedure, shortened: as §1
Mus musculus [30] = assay: Change in weight by day 5, obtained by subtracting treated groups of animals minus control groups of animals at dose 6 mg/kg in exp1.; format: functional; procedure, shortened: as §1
Mus musculus [31] = assay: Median survival time of the untreated control groups, in which there are no 30-day survivors at dose 12 mg/kg in exp1; format: functional
Mus musculus [32] = assay: Change in weight by day 5, obtained by subtracting treated groups of animals minus control groups of animals at dose 25 mg/kg in exp2; format: functional; procedure, shortened: as §1
Mus musculus [33] = assay: Mortality by day 5 expressed as number of mice died to the total treated at dose 25 mg/kg in exp1; 6/6; format: ADME, organism-based; design: dose 25 mg/kg; conditions: in vivo
Mus musculus [34] = assay: Change in weight by day 5, obtained by subtracting treated groups of animals minus control groups of animals at dose 12 mg/kg in exp2; format: functional; procedure, shortened: as §1
Mus musculus [35] = assay: Median survival time of the treated control groups, in which there are no 30-day survivors at dose 6 mg/kg in exp1; format: functional
[36] = Ratio of median survival times for non-survivors at dose 25 mg/kg in exp2; t= toxic; format: ADME, organism-based; design: dose 25 mg/kg; conditions: in vivo
Mus musculus [37] = assay: Median survival time of the untreated control groups, in which there are no 30-day survivors at dose 6 mg/kg in exp1; format: functional
[38] = Median survival time of the untreated control groups, in which there are no 30-day survivors at dose 12 mg/kg in exp2; format: functional
Mus musculus [39] = assay: Mortality by day 5 expressed as number of mice died to the total treated at dose 12 mg/kg in exp1; 0/6; format: ADME, organism-based; design: dose 12 mg/kg; conditions: in vivo
Mus musculus [40] = assay: Mortality by day 5 expressed as number of mice died to the total treated at dose 6 mg/kg in exp1; 0/5; format: ADME, organism-based; design: dose 6 mg/kg; conditions: in vivo

## CS(=O)(=O)OCCBr
Mus musculus [1]
  Median survival time: 11.1
Mus musculus [2]
  Change in weight: -0.7
Mus musculus [3]
  Median survival time: 12.3
Mus musculus [4]
  Mortality: 6
Mus musculus [5]
  Change in weight: -3
Mus musculus [6]
  Median survival time: 11.1
Mus musculus [7]
  Median survival time: 12
[8]
  Ratio: 106
Mus musculus [9]
  Mortality: 0
Mus musculus [10]
  Mortality: 0
Mus musculus [11]
  Median survival time: 11.8
[12]
  Ratio: 110
Mus musculus [13]
  Median survival time: 11.1
Mus musculus [14]
  Mortality: 2

## COS(=O)(=O)CS(C)(=O)=O
[15]
  Ratio: 125
Mus musculus [16]
  Mortality: 4
Mus musculus [17]
  Median survival time: 10.7
[18]
  Ratio: 135
[19]
  Ratio: 128
Mus musculus [20]
  Mortality: 0
Mus musculus [21]
  Change in weight: -0.8
[22]
  Ratio: Toxic
Mus musculus [6]
  Median survival time: 10.7
[23]
  Ratio: 130
Mus musculus [24]
  Mortality: 1
Mus musculus [25]
  Median survival time: 13.4
Mus musculus [26]
  Median survival time: 14
Mus musculus [27]
  Median survival time: 13.7
Mus musculus [28]
  Median survival time: 10.7
Mus musculus [29]
  Change in weight: -4.1
Mus musculus [30]
  Change in weight: 0
Mus musculus [9]
  Mortality: 0
Mus musculus [31]
  Median survival time: 10.7
Mus musculus [32]
  Change in weight: -2.8
Mus musculus [33]
  Mortality: 6
Mus musculus [34]
  Change in weight: -2.8
Mus musculus [35]
  Median survival time: 14.5
[36]
  Ratio: Toxic
Mus musculus [37]
  Median survival time: 10.7
[38]
  Median survival time: 10.7
Mus musculus [39]
  Mortality: 0
Mus musculus [40]
  Mortality: 0
